SMILES strings stand for the structures. ≈ marks a conversion by molar mass, not a printed value.

Format in all cases: functional, cell-based
A short description of assay [1]: Cytotoxicity against human H116 cells after 3 days by crystal violet staining. Particulars: H116, 72 h. The procedure, abridged:
(§1)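 Cells kept in log-phase growth in EMEM with nonessential amino acids, 2.0 mM L-glutamine, 5% FCS, 10^-2 M NaHCO3 and penicillin/streptomycin. Trypsin-harvested cells seeded at 1×10^4/well in 24-well dishes with graded sample concentrations, drug-free growth controls included, in duplicate. Incubated 3 days at 37 °C, 5% CO2, then crystal violet stained for approximate IC50. Coulter counts of trypsinized cells gave %G dose-response curves for IC50.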

In the next assay the test system is PSN1. As to the kind of experiment: Cytotoxicity against human PSN1 cells after 3 days by crystal violet staining. The conditions noted are these: PSN1, 72 h. The procedure, abridged:
as §1

The test system of a further assay is T98G. As to the kind of experiment: Cytotoxicity against human T98G cells after 3 days by crystal violet staining. The conditions noted are these: 72 h. The procedure, abridged:
as §1

The next assay relates to A549. As to the kind of experiment: Cytotoxicity against human A549 cells after 3 days by crystal violet staining. Particulars: A549, 72 h. The procedure, abridged: as §1
A further assay deals with HT-29. As to the kind of experiment: Cytotoxicity against human HT-29 cells after 3 days by crystal violet staining. Particulars: HT-29, 72 h. The procedure, abridged: as §1

In the case of `CC(=O)O[C@H]1CC[C@]2(C)[C@H]3C[C@@H](OC(C)=O)[C@@H]4[C@@H]([C@]5(C)CC[C@@H](C(C)(C)OC(C)=O)O5)CC[C@@]4(C)[C@]3(C)CC[C@H]2C1(C)C`, the IC50 (in assay [1]; in the assay on PSN1; in the assay with T98G; with A549) was over 5 µg/mL throughout.
As for `CC(C)(O)[C@@H]1CC[C@@](C)([C@H]2CC[C@]3(C)[C@@H]2[C@H](O)C[C@@H]2[C@@]4(C)CC[C@H](O)C(C)(C)[C@@H]4CC[C@]23C)O1` (relative stereo), the IC50 (in assay [1]; with A549) was 5 µg/mL (≈ 10.5 µM) each time.
As to `CC(=O)O[C@H]1CC[C@]2(C)[C@H]3C[C@@H](O)[C@@H]4[C@@H]([C@]5(C)CC[C@@H](C(C)(C)O)O5)CC[C@@]4(C)[C@]3(C)CC[C@H]2C1(C)C`, the IC50 (in assay [1]; in the assay on PSN1; with T98G; with A549) was over 5 µg/mL each time.
Regarding `CC(=O)O[C@@H]1C[C@@H](OC(C)=O)[C@]2(C)[C@H]3C[C@@H](O)[C@@H]4[C@@H]([C@]5(C)CC[C@H](C(C)(C)O)O5)CC[C@@]4(C)[C@]3(C)CC[C@H]2C1(C)C` (relative stereo), the IC50 (in assay [1]; in the assay with A549; with HT-29) was over 10 µg/mL in each case.
`CC(=O)O[C@@H]1C[C@@H]2[C@@]3(C)[C@H](OC(C)=O)C[C@@H](OC(C)=O)C(C)(C)[C@@H]3CC[C@@]2(C)[C@]2(C)CC[C@H]([C@]3(C)CC[C@H](C(C)(C)OC(C)=O)O3)[C@@H]12`: half-maximal inhibition in assay [1] (IC50) was put at 5 µg/mL (≈ 7.57 µM).
Regarding `CC(C)(O)[C@H]1CC[C@@](C)([C@H]2CC[C@]3(C)[C@@H]2[C@H](O)C[C@@H]2[C@@]4(C)[C@H](O)C[C@@H](O)C(C)(C)[C@@H]4CC[C@]23C)O1`, the IC50 (in assay [1]; in the assay with A549; with HT-29) was over 10 µg/mL in each case.
`CC(=O)O[C@@H]1C[C@@H]2[C@@]3(C)[C@H](OC(C)=O)C[C@@H](OC(C)=O)C(C)(C)[C@@H]3CC[C@@]2(C)[C@]2(C)CC[C@H]([C@]3(C)CC[C@H](C(C)(C)O)O3)[C@@H]12` (relative stereo): the IC50 (in assay [1]; in the assay with PSN1; in the assay on T98G; with A549) was over 5 µg/mL each time.
For the compound `CC(=O)O[C@@H]1C[C@@H](O)[C@]2(C)[C@H]3C[C@@H](O)[C@@H]4[C@@H]([C@]5(C)CC[C@H](C(C)(C)O)O5)CC[C@@]4(C)[C@]3(C)CC[C@H]2C1(C)C` (relative stereo), the IC50 (in assay [1]; in the assay with A549; in the assay on HT-29) was over 10 µg/mL each time.
`CC(=O)O[C@H]1CC[C@]2(C)[C@H]3C[C@@H](OC(C)=O)[C@@H]4[C@@H]([C@]5(C)CC[C@@H](C(C)(C)O)O5)CC[C@@]4(C)[C@]3(C)CC[C@H]2C1(C)C`: the IC50 (in assay [1]; in the assay with A549) was 5 µg/mL (≈ 8.92 µM) in each case.

The record behind these values is ChEMBL document CHEMBL1147266, “New dammarane triterpenes from the aerial parts of Ibicella lutea grown in Argentina” (J Nat Prod, 2003).
